Test results published in ChEMBL document CHEMBL3272032, “Antifolate studies. Activities of 40 potential antimalarial compounds against sensitive and chlorguanide triazine resistant strains of folate-requiring bacteria and Escherichia coli” (J Med Chem, 1977).
Calls of active or inactive are those of the source. The rule behind the calls is not given here.

Legend:
[1] = test system: Escherichia coli; assay: Antibacterial activity against sensitive Escherichia coli ATCC 10536 assessed as reduction in growth; assay type: functional, organism-based
How it was run: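 Growth inhibition in Sahyun et al. medium plus 0.6% acid-hydrolyzed casein. Growth read as turbidity on a Klett-Summerson photoelectric colorimeter. IC50 is the micromolar concentration giving 50% growth inhibition. Top concentration was 1000 μg/ml, or 100 μg/ml when compound was limited.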

[2] = test system: Lacticaseibacillus casei; assay: Antibacterial activity against chlorguanide triazine-resistant Lactobacillus casei ATCC 7469 assessed as reduction in growth; assay type: functional, organism-based
How it was run: (§1)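 Folate-requiring strains grown in medium with folic acid, 0.002 µg/ml for S. faecium and 0.001 µg/ml for L. casei; P. cerevisiae given folinic acid, 0.001 µg/ml. Resistant substrains came from serial transfer in rising chlorguanide triazine, and the most resistant were used. Compounds tested up to 1000 µg/ml, or 100 µg/ml when supply was limited. Growth read as Klett turbidity; IC50 is the µM concentration giving 50% growth inhibition.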

[3] = test system: Enterococcus faecium; assay: Antibacterial activity against sensitive Streptococcus faecium ATCC 8043 assessed as reduction in growth; assay type: functional, organism-based; how it was run: as §1
[4] = test system: Plasmodium berghei; assay: Antimalarial activity against Plasmodium berghei infected in sc dosed mouse assessed as active dose required to increase of 100% in mean survival time; assay type: functional; conditions: read-out: MED
How it was run: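 Mice received a standard blood-induced P. berghei inoculum and were then treated with one subcutaneous dose of compound suspended in peanut oil. The minimum active dose is the lowest dose that raised mean survival time by 100%.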

[5] = test system: Enterococcus faecium; assay: Antibacterial activity against chlorguanide triazine-resistant Streptococcus faecium ATCC 8043 assessed as reduction in growth in presence of 0.002 ug/ml folic acid; assay type: functional, organism-based; how it was run: as §1
[6] = test system: Pediococcus; assay: Antibacterial activity against sensitive Pediococcus cerevisiae ATCC 808 assessed as reduction in growth in presence of 0.001 ug/ml folinic acid; assay type: functional
How it was run: (§2)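 P. cerevisiae grown with folinic acid at 0.001 μg/ml in the earlier-described medium. Turbidity read on a Klett-Summerson colorimeter. IC50 is the micromolar concentration reducing growth to 50% of control. Top concentration was 1000 μg/ml, or 100 μg/ml when supply was limited.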

[7] = test system: Lacticaseibacillus casei; assay: Antibacterial activity against sensitive Lactobacillus casei ATCC 7469 assessed as reduction in growth in presence of 0.001 ug/ml folic acid; assay type: functional, organism-based
How it was run: (§3)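 Folate-requiring strains in the medium of the earlier assay method. Folic acid was 0.002 μg/ml for S. faecium and 0.001 μg/ml for L. casei. Turbidity read on a Klett-Summerson colorimeter. IC50 is the micromolar concentration reducing growth to 50% of control. Top concentration was 1000 μg/ml, or 100 μg/ml if supply was limited.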

[8] = test system: Enterococcus faecium; assay: Antibacterial activity against sensitive Streptococcus faecium ATCC 8043 assessed as reduction in growth in presence of 0.002 ug/ml folic acid; assay type: functional, organism-based; how it was run: as §3
[9] = test system: Enterococcus faecium; assay: Antibacterial activity against chlorguanide triazine-resistant Streptococcus faecium ATCC 8043 assessed as reduction in growth; assay type: functional, organism-based; how it was run: as §1
[10] = test system: Plasmodium berghei; assay: Antimalarial activity against Plasmodium berghei infected in sc dosed mouse assessed as dose required to survivors for period of 60 days; assay type: functional
How it was run: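 Mice infected with a blood-induced P. berghei inoculum were given one subcutaneous dose in peanut oil. Survivors at 60 days counted as cured. The minimum curative dose is the lowest dose that cured any mouse.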

[11] = test system: Lacticaseibacillus casei; assay: Fold increase in resistance, ratio of IC50 for chlorguanide triazine-resistant Lactobacillus casei ATCC 7469 to IC50 for sensitive Lactobacillus casei ATCC 7469; assay type: functional
How it was run: (§4)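 Resistant substrains were made by serial transfer in rising concentrations of cycloguanil, and the most resistant isolate of each organism was used. Both strains were assayed turbidimetrically under identical conditions. FIR = IC50 of the resistant strain divided by IC50 of the sensitive parent.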

[12] = test system: Pediococcus; assay: Antibacterial activity against chlorguanide triazine-resistant Pediococcus cerevisiae ATCC 808 assessed as reduction in growth in presence of 0.001 ug/ml folinic acid; assay type: functional; how it was run: as §1
[13] = Antibacterial activity against sensitive Pediococcus cerevisiae ATCC 808 assessed as reduction; assay type: functional; how it was run: as §2
[14] = test system: Enterococcus faecium; assay: Fold increase in resistance, ratio of IC50 for chlorguanide triazine-resistant Streptococcus faecium ATCC 8043 to IC50 for sensitive Streptococcus faecium ATCC 8043; assay type: functional
How it was run: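 Resistant S. faecium substrain raised by serial transfer in increasing chlorguanide triazine. IC50 (µM, 50% growth inhibition by turbidity) was found for resistant and parent strains in folic acid (0.002 µg/ml) medium. Fold increase taken as IC50 resistant / IC50 sensitive.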

[15] = test system: Lacticaseibacillus casei; assay: Antibacterial activity against sensitive Lactobacillus casei ATCC 7469 assessed as reduction; assay type: functional, organism-based; how it was run: as §1
[16] = test system: Lacticaseibacillus casei; assay: Antibacterial activity against chlorguanide triazine-resistant Lactobacillus casei ATCC 7469 assessed as reduction in growth in presence of 0.001 ug/ml folic acid; assay type: functional, organism-based; how it was run: as §1
[17] = Antibacterial activity against chlorguanide triazine-resistant Pediococcus cerevisiae ATCC 808 assessed as reduction in growth; assay type: functional; how it was run: as §1
[18] = test system: Escherichia coli; assay: Antibacterial activity against sensitive Escherichia coli ATCC 10536 assessed as reduction in growth in presence of p-aminobenzoic acid; assay type: functional, organism-based
How it was run: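 Reversal test. Drug inhibition was challenged with PABA in Sahyun et al. medium plus 0.6% acid-hydrolyzed casein. Growth read as turbidity on a Klett-Summerson colorimeter. Scored as reversal or nonreversal of the drug inhibition.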

[19] = test system: Pediococcus; assay: Fold increase in resistance, ratio of IC50 for chlorguanide triazine-resistant Pediococcus cerevisiae ATCC 808 to IC50 for sensitive Pediococcus cerevisiae ATCC 808; assay type: functional; how it was run: as §4

Work on `CC1(C)N=C(N)N=C(N)N1OCCCOc1cc(Cl)c(Cl)cc1Cl` yielded an IC50 [1] of 1700 nM, an IC50 [2] of 400 nM and an IC50 [3] of 0.1 nM. The minimal effective dose [4] was 20 mg/kg, the inhibition [5] was “inactive” and the inhibition [6] was “inactive”. For the same compound, the inhibition [7] was “inactive”, the inhibition [8] was “inactive” and the IC50 [9] was 19 nM. For the same compound, the MCD [10] was 160 mg/kg, the “Ratio IC50” value [11] was 19 and the inhibition [12] was “inactive”. For the same compound, the IC50 [13] was 3 nM, the “Ratio IC50” value [14] was 190 and the IC50 [15] was 21 nM. For the same compound, the inhibition [16] was “inactive”, the IC50 [17] was 800 nM and the inhibition [18] was “Active”. The “Ratio IC50” value [19] was 267.
